From ChEMBL document CHEMBL1124897, “(1-Pyrenylmethyl)amino alcohols, a new class of antitumor DNA intercalators. Discovery and initial amine side chain structure-activity studies” (1990)

Assays:
Assay type in all cases: functional, Mus musculus
[1] = system: P388; assay: In vivo antitumor activity against murine lymphocytic leukemia P388 measured as optimal dose
Procedure, shortened: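 Male CD2-F1 mice (20 ± 3 g) implanted ip with 1 × 10^6 viable P388 cells on day 0. Compound given ip as aqueous suspension or solution in 0.9% NaCl or 5% dextrose on days 1, 5 and 9, dosed per mg/kg body weight. Several doses bracketing LD20 were tested, six mice per dose. %ILS was calculated from median day of death of treated versus control mice. Values are optimal from at least two experiments.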

[2] = system: P388; assay: In vivo antitumor activity against murine lymphocytic leukemia P388 measured as lethal dose […]; parameters: unit: mg/kg
Procedure, shortened: (§1)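 Male CD2-F1 mice (20 ± 3 g) implanted ip with 1 × 10^6 viable P388 cells on day 0. Drug given ip as aqueous suspension or solution in 0.9% NaCl or 5% dextrose on days 1, 5 and 9, dosed per body weight in mg/kg. Several dose levels bracketing the LD20 were tested, six mice per dose. Deaths before the control median day of death were counted as drug toxicity.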

[3] = system: P388; assay: In vivo antitumor activity against murine lymphocytic leukemia P388 measured as percent increase in life span; procedure, shortened: as §1

SMILES: COCC(C)(CO)NCc1ccc2ccc3cccc4ccc1c2c34 (stereo not drawn)
- Optimal dose [1]: 180 mg/kg
- LD20 [2]: 135
- ILS [3]: 30%
